Test results published in ChEMBL document CHEMBL1177875, “Antitumor activity of (-)-alpha-bisabolol-based thiosemicarbazones against human tumor cell lines” (2010).

Legend:
Assay type in all cases: functional
UACC-62 = assay: Cytotoxicity against human UACC62 cells by sulforhodamine B assay
Procedure, shortened: (§1)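 Growth of the human tumor cell line was read colorimetrically with sulforhodamine B, following the NCI standard protocol, with doxorubicin as positive control. Compounds were tested at four concentrations in 10-fold dilutions (0.25 to 250). Dose-response curves gave GI50 (the concentration for 50% growth inhibition), TGI (total growth inhibition) and LC50 (50% cell death).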

NCI-H460 = assay: Cytotoxicity against human NCI-H460 cells by sulforhodamine B assay; conditions: for CC50: read-out: LC50 (the source's name); procedure, shortened: as §1
MCF7 = assay: Cytotoxicity against human MCF7 cells by sulforhodamine B assay; conditions: for CC50: read-out: LC50 (the source's name); procedure, shortened: as §1
HT-29 = assay: Cytotoxicity against human HT-29 cells by sulforhodamine B assay; conditions: for CC50: read-out: LC50 (the source's name); procedure, shortened: as §1
[1] = Cytotoxicity against human PCO3 cells by sulforhodamine B assay; conditions: for CC50: read-out: LC50 (the source's name); procedure, shortened: as §1
OVCAR-3 = assay: Cytotoxicity against human OVCAR-3 cells by sulforhodamine B assay; conditions: for CC50: read-out: LC50 (the source's name); procedure, shortened: as §1
[2] = Cytotoxicity against human NCI/ADR cells by sulforhodamine B assay; conditions: NCI/ADR-RES; for CC50: read-out: LC50 (the source's name); procedure, shortened: as §1
K562 = assay: Cytotoxicity against human K562 cells by sulforhodamine B assay; conditions: for CC50: read-out: LC50 (the source's name); procedure, shortened: as §1

Row | Compound | GI50 (UACC-62) | TGI (UACC-62) | GI50 (NCI-H460) | TGI (NCI-H460) | CC50 (NCI-H460) | GI50 (MCF7) | TGI (MCF7) | CC50 (MCF7) | GI50 (HT-29) | TGI (HT-29) | CC50 (HT-29) | GI50 [1] | TGI [1] | CC50 [1] | GI50 (OVCAR-3) | TGI (OVCAR-3) | CC50 (OVCAR-3) | CC50 [2] | GI50 (K562) | TGI (K562) | also measured
1 | CC1=CC[C@@H]([C@@](C)(O)CCCC(C)(C)NC(=S)N/N=C(/C)c2ccccc2)CC1 | 22.4 µM | 93.3 µM | 12.6 µM | > 100 µM | > 100 µM | 23.6 µM | 62.9 µM | > 100 µM | 28.4 µM | > 100 µM | > 100 µM | 19.9 µM | > 100 µM | > 100 µM | 14.3 µM | 59.5 µM | > 100 µM | > 100 µM | 0.01 µM | 0.07 µM | LC50 (50% cell kill) (UACC-62): > 100 µM; GI50 [2]: 0.75 µM; TGI [2]: > 100 µM; CC50 (K562): 1.54 µM
2 | CC1=CC[C@@H]([C@@](C)(O)CCCC(C)(C)NC(=S)N/N=C\c2ccccc2)CC1 | 12.7 µM | 43.8 µM | 38.4 µM | > 100 µM | > 100 µM | 7.72 µM | 28.7 µM | 60.4 µM | 9.96 µM | 36.5 µM | 57.4 µM | 8.47 µM | 36.2 µM | > 100 µM | 6.97 µM | 12.9 µM | 43.6 µM | 59.9 µM | 0.13 µM | 20.9 µM | LC50 (50% cell kill) (UACC-62): 48.4 µM; GI50 [2]: 6.97 µM; TGI [2]: 23.8 µM; CC50 (K562): > 100 µM
3 | CC1=CC[C@@H]([C@@](C)(O)CCCC(C)(C)NC(=S)N/N=C\c2ccc([N+](=O)[O-])cc2)CC1 | 20.8 µM | 62.2 µM | 10.1 µM | > 100 µM | > 100 µM | 17.7 µM | > 100 µM | > 100 µM | 12.3 µM | 62.8 µM | > 100 µM | 18.1 µM | > 100 µM | > 100 µM | 13.4 µM | 88.6 µM | > 100 µM | > 100 µM | 4.22 µM | 9.56 µM | LC50 (50% cell kill) (UACC-62): > 100 µM; GI50 [2]: 12.8 µM; TGI [2]: > 100 µM; CC50 (K562): 45.5 µM
4 | COc1cccc2c1C(=O)c1c(O)c3c(c(O)c1C2=O)C[C@@](O)(C(=O)CO)C[C@@H]3O[C@H]1C[C@H](N)[C@H](O)[C@H](C)O1 [DOXORUBICIN] | 0.18 µM | 0.55 µM | 0.05 µM | 1.42 µM | 37.9 µM | 0.04 µM | 1.84 µM | 46 µM | 0.18 µM | 46 µM | > 100 µM | 0.17 µM | 2.3 µM | > 100 µM | 0.07 µM | 8.11 µM | > 100 µM | > 100 µM | 0.03 µM | 0.33 µM | GI50 [2]: 5.99 µM; TGI [2]: > 100 µM; CC50 (K562): > 100 µM
5 | CC1=CC[C@@H]([C@@](C)(O)CCCC(C)(C)NC(=S)N/N=C\c2ccc(C)cc2)CC1 | 11.6 µM | 39 µM | 10.1 µM | > 100 µM | > 100 µM | 7.23 µM | > 100 µM | > 100 µM | 10.4 µM | 80.4 µM | > 100 µM | 6.75 µM | 45.7 µM | > 100 µM | 6.02 µM | 11.8 µM | 45.3 µM | > 100 µM | 0.14 µM | 7.95 µM | LC50 (50% cell kill) (UACC-62): 52.3 µM; GI50 [2]: 6.51 µM; TGI [2]: 30.5 µM; CC50 (K562): > 100 µM
6 | COc1ccc(/C=N\NC(=S)NC(C)(C)CCC[C@](C)(O)[C@@H]2CC=C(C)CC2)cc1 | 7.42 µM | 22.1 µM | 5.1 µM | > 100 µM | > 100 µM | 6.5 µM | 94.9 µM | > 100 µM | 7.42 µM | 35.1 µM | > 100 µM | 7.66 µM | 76 µM | > 100 µM | 6.5 µM | 15.8 µM | 46.2 µM | > 100 µM | 0.22 µM | 34.9 µM | LC50 (50% cell kill) (UACC-62): 48.5 µM; GI50 [2]: 6.73 µM; TGI [2]: 57 µM; CC50 (K562): > 100 µM
7 | CC(C)=CCC[C@](C)(O)[C@@H]1CC=C(C)CC1 [LEVOMENOL] | > 100 µM | > 100 µM | > 100 µM | > 100 µM | > 100 µM | > 100 µM | > 100 µM | > 100 µM | > 100 µM | > 100 µM | > 100 µM | > 100 µM | > 100 µM | > 100 µM | > 100 µM | > 100 µM | > 100 µM | > 100 µM | 6.37 µM | > 100 µM | GI50 [2]: > 100 µM; TGI [2]: > 100 µM; CC50 (K562): > 100 µM
8 | CC1=CC[C@@H]([C@@](C)(O)CCCC(C)(C)NC(=S)N/N=C\c2ccc(O)cc2)CC1 | 8.87 µM | 40.1 µM | 1.46 µM | 20.7 µM | > 100 µM | 6.23 µM | 21.2 µM | 56.4 µM | 8.15 µM | 31.5 µM | 58.5 µM | 6.23 µM | 13.9 µM | 50.1 µM | 6.23 µM | 17.4 µM | 54.4 µM | > 100 µM | 0.6 µM | 31.1 µM | LC50 (50% cell kill) (UACC-62): 55.6 µM; CC50 (K562): > 100 µM
9 | CC1=CC[C@@H]([C@@](C)(O)CCCC(C)(C)NC(=S)NN)CC1 | 18.5 µM | > 100 µM | 12.8 µM | 84 µM | > 100 µM | 15.3 µM | 84.2 µM | > 100 µM | 49.4 µM | > 100 µM | > 100 µM | 26.8 µM | > 100 µM | > 100 µM | 17.2 µM | > 100 µM | > 100 µM | > 100 µM | 0.02 µM | 0.38 µM | LC50 (50% cell kill) (UACC-62): > 100 µM; GI50 [2]: 0.76 µM; TGI [2]: 29 µM; CC50 (K562): 9.58 µM
10 | CC1=CC[C@@H]([C@@](C)(O)CCCC(C)(C)NC(=S)N/N=C\c2cccc([N+](=O)[O-])c2)CC1 | 7.84 µM | 24.7 µM | 8.29 µM | 68.6 µM | > 100 µM | 6.72 µM | 18.3 µM | 47.3 µM | 14.1 µM | 57.1 µM | > 100 µM | 5.6 µM | 20.7 µM | 52.5 µM | 8.51 µM | 40.8 µM | > 100 µM | > 100 µM | 0.02 µM | 0.56 µM | LC50 (50% cell kill) (UACC-62): 49.3 µM; GI50 [2]: 6.72 µM; TGI [2]: 38 µM; CC50 (K562): 12.6 µM
11 | CC1=CC[C@@H]([C@@](C)(O)CCCC(C)(C)NC(=S)N/N=C\c2ccc(N(C)C)cc2)CC1 | > 100 µM | > 100 µM | 19.6 µM | > 100 µM | > 100 µM | 14 µM | > 100 µM | > 100 µM | 27.7 µM | > 100 µM | > 100 µM | 13.7 µM | > 100 µM | > 100 µM | 3.6 µM | > 100 µM | > 100 µM | > 100 µM | 0.08 µM | 42 µM | LC50 (50% cell kill) (UACC-62): > 100 µM; GI50 [2]: 25.2 µM; TGI [2]: > 100 µM; CC50 (K562): > 100 µM
12 | CC1=CC[C@@H]([C@@](C)(O)CCCC(C)(C)NC(=S)NN=C(c2ccccc2)c2ccccc2)CC1 | > 100 µM | > 100 µM | 13.5 µM | > 100 µM | > 100 µM | 36.7 µM | > 100 µM | > 100 µM | > 100 µM | > 100 µM | > 100 µM | > 100 µM | > 100 µM | > 100 µM | > 100 µM | > 100 µM | > 100 µM | > 100 µM | 1.94 µM | 4.19 µM | LC50 (50% cell kill) (UACC-62): > 100 µM; GI50 [2]: 3.31 µM; TGI [2]: > 100 µM; CC50 (K562): 10.3 µM
13 | CC1=CC[C@@H]([C@@](C)(O)CCCC(C)(C)NC(=S)N/N=C\c2ccccc2[N+](=O)[O-])CC1 | 6.05 µM | 16.6 µM | 20.6 µM | > 100 µM | > 100 µM | 18.6 µM | > 100 µM | > 100 µM | 6.94 µM | 16.8 µM | 44.4 µM | 39.9 µM | > 100 µM | > 100 µM | 7.39 µM | 16.2 µM | 41.9 µM | > 100 µM | 0.19 µM | 7.84 µM | LC50 (50% cell kill) (UACC-62): 49.3 µM; GI50 [2]: 20.4 µM; TGI [2]: > 100 µM; CC50 (K562): > 100 µM
14 | CC1=CC[C@@H]([C@@](C)(O)CCCC(C)(C)NC(=S)N/N=C\c2cccc(Cl)c2)CC1 | 7.81 µM | 18.1 µM | 44.3 µM | > 100 µM | > 100 µM | 7.35 µM | 19.5 µM | 45.9 µM | 6.89 µM | 16.5 µM | 45.9 µM | 11.2 µM | 37.8 µM | 57 µM | 8.27 µM | 26.5 µM | 48 µM | > 100 µM | 0.03 µM | 1.06 µM | LC50 (50% cell kill) (UACC-62): 42.7 µM; GI50 [2]: 7.35 µM; TGI [2]: 31.9 µM; CC50 (K562): 56.3 µM
